Activity calls are given as the source filed them. The rule behind the calls is not given here.
Legend:
[1] = tested on: SW1573; assay: Inhibition of colony formation in human SW1573 cells assessed as reduction in number of colonies at one third of GI50 concentration measured after 7 days by crystal violet staining based analysis; assay type: functional, cell-based; conditions: time 7.0 day
In short: (§1)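 HeLa and SW1573 seeded at 400 cells/well, dosed next day at GI50/3 and GI50 for the given line. Exposed seven days, fixed in methanol, stained with 0.5% w/v crystal violet. Colonies counted by automatic image segmentation.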

[2] = tested on: HeLa; assay: Growth inhibition of human HeLa cells measured after 48 hrs by SRB colorimetric assay; assay type: functional
In short: (§2)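 NCI-based protocol with sulforhodamine B read-out. Seeded 2500 (A549, HBL-100, HeLa, SW1573), 5000 (T-47D, WiDr, SW1573/P-gp) or 7000 (BJ-hTERT) cells/well. Exposed 48 h to serial decimal dilutions, 0.001–100 μM, from 40 mM DMSO stock. GI50 by NCI formulas; mean of three or more experiments ± SD.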

[3] = Resistance factor, ratio of GI50 for growth inhibition of human SW1573 cells overexpressing P-glycoprotein measured after 48 hrs in presence of verapamil to GI50 for growth inhibition of human SW1573 cells measured after 48 hrs in presence of verapamil; assay type: functional
In short: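 SW1573 parental and P-gp-overexpressing cells given 48 h exposure to serial dilutions (0.001–100 μM) in medium containing verapamil at a final 10 μM as P-gp transport inhibitor. SRB read-out, GI50 by NCI formulas. Resistance factor taken as GI50 in SW1573/P-gp divided by GI50 in SW1573.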

[4] = tested on: SW1573; assay: Growth inhibition of human SW1573 cells measured after 48 hrs in presence of verapamil by SRB colorimetric assay; assay type: functional
In short: (§3)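 NCI-based protocol with sulforhodamine B read-out. Cells grown in RPMI 1640 with 5% FBS and 1 mM glutamine at 37 °C, 5% CO₂. Seeded 2500 (A549, HBL-100, HeLa, SW1573), 5000 (T-47D, WiDr, SW1573/P-gp) or 7000 (BJ-hTERT) cells/well. Exposed 48 h to serial decimal dilutions, 0.001–100 μM, from 40 mM DMSO stock. GI50 by NCI formulas; mean of three or more experiments ± SD.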

[5] = tested on: SW1573; assay: Inhibition of colony formation in human SW1573 cells assessed as reduction in colony size at GI50 concentration measured after 7 days by crystal violet staining based analysis; assay type: functional, cell-based; conditions: time 7.0 day; in short: as §1
[6] = tested on: T47D; assay: Growth inhibition of human T47D cells measured after 48 hrs by SRB colorimetric assay; assay type: functional; in short: as §2
[7] = tested on: SW1573; assay: Growth inhibition of human SW1573 cells overexpressing P-glycoprotein measured after 48 hrs in absence of verapamil by SRB colorimetric assay; assay type: functional; in short: as §3
[8] = tested on: SW1573; assay: Induction of morphological changes in human SW1573 cells assessed as decrease in cell volume at 20 uM measured after 5 hrs by microscopy based analysis; assay type: functional
In short: (§4)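 HeLa and SW1573 seeded at 100,000 cells/dish. After 24 h, medium switched to phenol-red-free RPMI 1640 and 20 μM added. Label-free holotomographic 3D live imaging of a 236 × 236 μm field, 10–20 cells initially, every 3 min for 15 h. Average dry mass density measured per cell at each cycle; morphology scored against untreated cells.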

[9] = tested on: HeLa; assay: Induction of morphological changes in human HeLa cells assessed as increase in cell shrinkage at 20 uM measured after 12 hrs by imaging based analysis
[10] = tested on: HeLa; assay: Induction of morphological changes in human HeLa cells assessed as release of cellular content at 20 uM measured after 12 hrs by imaging based analysis; assay type: functional, cell-based; in short: as §4
[11] = tested on: BV-2; assay: Cytotoxicity against mouse BV-2 cells at 10 uM measured after 24 hr by crystal violet staining based analysis; assay type: toxicity, cell-based; conditions: bv-2, 24 h
In short: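 Bv.2 cells grown to 70% confluence, exposed 24 h in serum-free medium to 0.1, 1.0, 10 and 25 μM. Fixed with 1% glutaraldehyde, stained with 0.1% crystal violet, dye released in 10% acetic acid, absorbance 590 nm. Mean ± SEM, n ≥ 3 independent experiments.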

[12] = Resistance factor, ratio of GI50 for growth inhibition of human SW1573 cells overexpressing P-glycoprotein measured after 48 hrs in absence of verapamil to GI50 for growth inhibition of human SW1573 cells measured after 48 hrs in absence of verapamil; assay type: functional
In short: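 Resistance factor: GI50 in P-gp-overexpressing SW1573 divided by GI50 in parental SW1573, each from 48 h SRB growth-inhibition assay without verapamil. Values are means of three or more independent experiments.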

[13] = tested on: BV-2; assay: Antiinflammatory activity in mouse BV-2 cells assessed as restoration of […] expression level at 10 uM incubated for 24 hrs with LPS stimulation by qRT-PCR analysis; assay type: functional, cell-based
In short: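 Bv.2 microglia stimulated with LPS 200 ng/mL with or without compound at 10 μM for 24 h. Arg1 mRNA measured by qRT-PCR, Actinb as housekeeping gene, 2^-ΔΔCT method, fold change relative to basal. n ≥ 4 independent experiments in triplicate.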

[14] = tested on: HeLa; assay: Induction of morphological changes in human HeLa cells assessed as increase in average dry mass density at 20 uM measured after 15 hrs by imaging based analysis; assay type: functional, cell-based; in short: as §4
[15] = tested on: SW1573; assay: Induction of morphological changes in human SW1573 cells assessed as formation of apoptotic bodies at 20 uM measured after 5 hrs by microscopy based analysis; assay type: functional, cell-based; in short: as §4
[16] = tested on: SW1573; assay: Growth inhibition of human SW1573 cells measured after 48 hrs by SRB colorimetric assay; assay type: functional; in short: as §2
[17] = tested on: SW1573; assay: Growth inhibition of human SW1573 cells overexpressing P-glycoprotein measured after 48 hrs in presence of verapamil by SRB colorimetric assay; assay type: functional; in short: as §3
[18] = tested on: SW1573; assay: Growth inhibition of human SW1573 cells measured after 48 hrs in absence of verapamil by SRB colorimetric assay; assay type: functional; in short: as §3
[19] = tested on: HeLa; assay: Induction of morphological changes in human HeLa cells assessed as cell shrinkage at 20 uM measured after 5 hrs by microscopy based analysis; assay type: functional; in short: as §4
[20] = tested on: HeLa; assay: Inhibition of colony formation in human HeLa cells assessed as reduction in number of colonies at GI50 concentration measured after 7 days by crystal violet staining based analysis; assay type: functional, cell-based; conditions: time 7.0 day; in short: as §1
[21] = tested on: HeLa; assay: Inhibition of colony formation in human HeLa cells assessed as reduction in number of colonies at one third of GI50 concentration measured after 7 days by crystal violet staining based analysis; assay type: functional, cell-based; conditions: time 7.0 day; in short: as §1
[22] = tested on: SW1573; assay: Inhibition of colony formation in human SW1573 cells assessed as reduction in colony size at one third of GI50 concentration measured after 7 days by crystal violet staining based analysis; assay type: functional, cell-based; conditions: time 7.0 day; in short: as §1
[23] = tested on: BV-2; assay: Protection against LPS induced inflammation in mouse BV-2 cells assessed as decrease in IL1-beta mRNA expression at 10 uM incubated for 24 hrs with LPS stimulation by qRT-PCR analysis
[24] = tested on: SW1573; assay: Induction of apoptosis in human SW1573 cells assessed as membrane blebbing at 20 uM measured upto 15 hrs by microscopy based analysis; assay type: functional, cell-based; in short: as §4
[25] = tested on: HeLa; assay: Induction of morphological changes in human HeLa cells assessed as signal transition to necrotic stage at 20 uM measured after 12 hrs by imaging based analysis; assay type: functional, cell-based; in short: as §4

CCCCCCCCCCCCS(=O)(=O)[C@@H]1[C@H](F)[C@@H](O)[C@H](O)[C@H]2COC(=O)N21
inhibition [1]: Active
GI50 [2]: 4.5 µM
RatioGI50 [3]: 0.7
GI50 [4]: 15 µM
inhibition [5]: Active
GI50 [6]: 18 µM
GI50 [7]: 5.3 µM
Activity [8]: Active
Activity [9]: Active
Activity [10]: Active
Activity [11]: Non-Toxic
RatioGI50 [12]: 1.6
Activity [13]: Active
Activity [14]: Active
Activity [15]: Active
GI50 [16]: 9.1 µM
GI50 [17]: 11 µM
GI50 [18]: 3.3 µM
Activity [19]: Active
inhibition [20]: Active
inhibition [21]: Active
inhibition [22]: Active
Activity [23]: Active
Activity [24]: inactive
Activity [25]: Active

Source: ChEMBL document CHEMBL5321236, “Fluoro-labelled sp2-iminoglycolipids with immunomodulatory properties” (Eur J Med Chem, 2023)
